GI50 and LC50 data for four compounds are collected here from ChEMBL document CHEMBL1158641, “Total synthesis of (+/-)-elegansidiol, (+/-)-farnesiferol B, and (+/-)-farnesiferol D” (2010).

The structures appear in SMILES notation. The source made the active and inactive calls. The calls are words filed in the database; no cut-off is given here.

In one assay the test system is A549. Put plainly: Cytotoxicity against human A549 cells after 48 hrs by SRB assay. The class given is functional. An outline of the steps:
(§1)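 Compounds tested at […], triplicate wells, 48 h continuous exposure. SRB staining (0.4% in 1% acetic acid, 20 min RT), dye eluted with 10 mM trizma base, absorbance 540 nm (690 nm reference). GI50 from net-growth formula; experiments repeated three times.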
(In general: In SRB staining, fixed cells bind dye roughly in proportion to their protein.)

A further assay has as its system SK-N-SH. The assay can be described thus: Cytotoxicity against human SK-N-SH cells after 48 hrs by SRB assay. The class given is functional. An outline of the steps: as §1

Broadly, the GI50 is the concentration giving 50% growth inhibition. The LC50 is the concentration that kills 50% of the test population. With `C=C1CC[C@@H](O)C(C)(C)[C@@H]1CCC(C)=CCOc1ccc2ccc(=O)oc2c1` (mixture of isomers), in the assay with A549 (A549, 48 h), it took 25 µM to inhibit growth by half (GI50) and the median lethal concentration (LC50) worked out at 46 µM. For the same compound, in the assay with SK-N-SH, the GI50 result is “inactive” and the LC50 entry is “inactive”.
In the case of `C=C1CC[C@H](O)C(C)(C)[C@@H]1CCC(C)=CCOc1ccc2ccc(=O)oc2c1` (mixture of isomers), the GI50 entry in the assay with A549 and with SK-N-SH was “inactive” in each case. Further, the LC50 entry with A549 and in the assay with SK-N-SH was “inactive” throughout.
Consider `C=C1CC[C@H](O)C(C)(C)[C@@H]1CC/C(C)=C/CO` (racemic), for which the GI50 entry in the assay with A549 and in the assay on SK-N-SH was “inactive” throughout. Further, the LC50 result in the assay on A549 and in the assay on SK-N-SH was “inactive” in each case.
`COC(=O)Nc1nc2cc(C(=O)c3cccs3)ccc2[nH]1` [NOCODAZOLE]: the 50% growth inhibitory concentration (GI50) in the assay on A549 (A549, 48 h) was 0.5 µM; with SK-N-SH, 0.65 µM.
